In ChEMBL document CHEMBL4002615, “Investigation of piperazine benzamides as human β3 adrenergic receptor agonists for the treatment of overactive bladder” (Bioorg Med Chem Lett, 2017):

Experiments:
[1] = biological target: Beta-1 adrenergic receptor (Homo sapiens, UniProt P08588); test: Activity at human beta1 adrenergic receptor
[2] = biological target: T1, Beta-3 adrenergic receptor (Homo sapiens, UniProt P13945); test: Agonist activity at human beta3 adrenergic receptor relative to R-(-)-isoproterenol
Target sequence in this assay (P13945 whole entry, looked up): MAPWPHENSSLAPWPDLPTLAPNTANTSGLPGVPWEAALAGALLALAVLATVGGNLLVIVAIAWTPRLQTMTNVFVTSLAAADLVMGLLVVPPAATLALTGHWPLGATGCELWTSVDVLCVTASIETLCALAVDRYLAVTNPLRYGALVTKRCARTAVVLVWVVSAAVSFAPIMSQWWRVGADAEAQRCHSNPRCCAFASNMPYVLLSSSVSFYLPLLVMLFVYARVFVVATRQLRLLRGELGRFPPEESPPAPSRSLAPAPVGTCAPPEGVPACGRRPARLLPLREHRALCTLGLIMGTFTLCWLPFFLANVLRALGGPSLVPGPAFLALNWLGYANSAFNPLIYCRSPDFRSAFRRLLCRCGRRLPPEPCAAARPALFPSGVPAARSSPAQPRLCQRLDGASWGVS

[3] = biological target: Sodium-dependent noradrenaline transporter (Homo sapiens, UniProt P23975); test: Inhibition of NET (unknown origin) expressed in HEK293 cells assessed as reduction in norepinephrine reuptake; format: cell-based
[4] = biological target: Sodium-dependent serotonin transporter (Homo sapiens, UniProt P31645); test: Inhibition of SERT (unknown origin)
[5] = biological target: T1, Beta-3 adrenergic receptor; test: Agonist activity at human beta3 adrenergic receptor
Outline: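 Human β3 receptor agonist EC50 given as the mean of at least two experiments.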
Target sequence in this assay (P13945 whole entry): as the sequence (P13945 whole entry, looked up) above

[6] = biological target: Beta-2 adrenergic receptor (Homo sapiens, UniProt P07550); test: Activity at human beta2 adrenergic receptor
[7] = biological target: Sodium channel protein type 5 subunit alpha (Homo sapiens, UniProt Q14524); test: Inhibition of human Nav1.5 by electrophysiology method
[8] = Induction of phospholipidosis in human HepG2 cells; format: cell-based; details: read-out: A50
[9] = biological target: Voltage-gated inwardly rectifying potassium channel KCNH2 (Homo sapiens, UniProt Q12809); test: Inhibition of human ERG
Canis familiaris [10] = test: Total dose normalized AUC in dog at 2 mg/kg, po; format: ADME, organism-based, Canis lupus familiaris; details: in vivo
[11] = Half life in dog at 0.5 mg/kg, iv or 2 mg/kg, po; format: ADME, organism-based, Canis lupus familiaris; details: in vivo
[12] = Unbound fraction in rhesus monkey at 0.5 mg/kg, iv or 2 mg/kg, po; format: ADME, organism-based, Macaca mulatta; details: in vivo
Rhesus monkey [13] = test: Unbound clearance in rhesus monkey at 0.5 mg/kg, iv or 2 mg/kg, po; format: ADME, organism-based, Macaca mulatta; details: in vivo
Rhesus monkey [14] = test: Total dose normalized AUC in rhesus monkey at 2 mg/kg, po; format: ADME, organism-based, Macaca mulatta; details: in vivo
Canis familiaris [15] = test: Unbound dose normalized AUC in dog at 2 mg/kg, po; format: ADME, organism-based, Canis lupus familiaris; details: in vivo
[16] = Half life in rat at 1 mg/kg, iv or 2 mg/kg, po; format: ADME, organism-based; details: in vivo
[17] = Oral bioavailability in dog at 2 mg/kg; format: ADME, organism-based, Canis lupus familiaris; details: in vivo
[18] = Plasma clearance in rhesus monkey at 0.5 mg/kg, iv or 2 mg/kg, po; format: ADME, organism-based, Macaca mulatta
[19] = Oral bioavailability in rat 2 mg/kg; format: ADME, organism-based; details: in vivo
Rattus norvegicus [20] = test: Unbound clearance in rat at 1 mg/kg, iv or 2 mg/kg, po; format: ADME, organism-based; details: in vivo
[21] = Plasma clearance in dog at 0.5 mg/kg, iv or 2 mg/kg, po; format: ADME, organism-based, Canis lupus familiaris
[22] = Half life in rhesus monkey at 0.5 mg/kg, iv or 2 mg/kg, po; format: ADME, organism-based, Macaca mulatta; details: in vivo
[23] = Volume of distribution in rhesus monkey at 0.5 mg/kg, iv or 2 mg/kg, po; format: ADME, organism-based, Macaca mulatta; details: in vivo
[24] = Plasma clearance in rat at 1 mg/kg, iv or 2 mg/kg, po; format: ADME, organism-based
[25] = Volume of distribution in rat at 1 mg/kg, iv or 2 mg/kg, po; format: ADME, organism-based; details: in vivo
Rhesus monkey [26] = test: Unbound dose normalized AUC in rhesus monkey at 2 mg/kg, po; format: ADME, organism-based, Macaca mulatta; details: in vivo
[27] = Volume of distribution in dog at 0.5 mg/kg, iv or 2 mg/kg, po; format: ADME, organism-based, Canis lupus familiaris; details: in vivo
[28] = Oral bioavailability in rhesus monkey at 2 mg/kg; format: ADME, organism-based, Macaca mulatta; details: in vivo
[29] = Unbound fraction in rat at 1 mg/kg, iv or 2 mg/kg, po; format: ADME, organism-based; details: in vivo
[30] = Unbound fraction in dog at 0.5 mg/kg, iv or 2 mg/kg, po; format: ADME, organism-based, Canis lupus familiaris; details: in vivo
Rattus norvegicus [31] = test: Unbound dose normalized AUC in rat 2 mg/kg, po; format: ADME, organism-based; details: in vivo
Canis familiaris [32] = test: Unbound clearance in dog at 0.5 mg/kg, iv or 2 mg/kg, po; format: ADME, organism-based, Canis lupus familiaris; details: in vivo
Rattus norvegicus [33] = test: Total dose normalized AUC in rat 2 mg/kg, po; format: ADME, organism-based; details: in vivo

Beta-2 adrenergic receptor, sequence (P07550 whole entry): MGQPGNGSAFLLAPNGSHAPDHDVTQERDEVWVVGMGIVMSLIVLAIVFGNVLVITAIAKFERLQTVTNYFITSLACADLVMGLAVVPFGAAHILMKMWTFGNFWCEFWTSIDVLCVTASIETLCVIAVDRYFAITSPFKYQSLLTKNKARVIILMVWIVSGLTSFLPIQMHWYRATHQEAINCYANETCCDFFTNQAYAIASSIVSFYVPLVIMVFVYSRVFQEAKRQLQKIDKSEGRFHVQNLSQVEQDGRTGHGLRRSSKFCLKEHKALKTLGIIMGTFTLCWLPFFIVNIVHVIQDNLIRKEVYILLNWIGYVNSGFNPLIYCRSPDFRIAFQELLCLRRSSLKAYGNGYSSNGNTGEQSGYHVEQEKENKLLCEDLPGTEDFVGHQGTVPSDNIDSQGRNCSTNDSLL
Beta-1 adrenergic receptor, sequence (P08588 whole entry): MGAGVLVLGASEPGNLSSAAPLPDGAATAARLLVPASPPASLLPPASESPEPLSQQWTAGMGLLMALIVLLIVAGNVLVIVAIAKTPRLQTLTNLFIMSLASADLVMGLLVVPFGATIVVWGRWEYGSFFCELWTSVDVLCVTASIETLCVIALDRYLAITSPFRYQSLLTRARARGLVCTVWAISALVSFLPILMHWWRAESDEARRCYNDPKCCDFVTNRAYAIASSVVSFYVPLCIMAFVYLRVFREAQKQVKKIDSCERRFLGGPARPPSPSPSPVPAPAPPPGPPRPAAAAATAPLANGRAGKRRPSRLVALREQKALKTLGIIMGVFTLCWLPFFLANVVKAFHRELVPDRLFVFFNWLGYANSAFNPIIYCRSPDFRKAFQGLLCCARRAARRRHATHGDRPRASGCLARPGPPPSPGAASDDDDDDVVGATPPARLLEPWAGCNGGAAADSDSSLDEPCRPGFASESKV
Sodium-dependent serotonin transporter, sequence (P31645 whole entry): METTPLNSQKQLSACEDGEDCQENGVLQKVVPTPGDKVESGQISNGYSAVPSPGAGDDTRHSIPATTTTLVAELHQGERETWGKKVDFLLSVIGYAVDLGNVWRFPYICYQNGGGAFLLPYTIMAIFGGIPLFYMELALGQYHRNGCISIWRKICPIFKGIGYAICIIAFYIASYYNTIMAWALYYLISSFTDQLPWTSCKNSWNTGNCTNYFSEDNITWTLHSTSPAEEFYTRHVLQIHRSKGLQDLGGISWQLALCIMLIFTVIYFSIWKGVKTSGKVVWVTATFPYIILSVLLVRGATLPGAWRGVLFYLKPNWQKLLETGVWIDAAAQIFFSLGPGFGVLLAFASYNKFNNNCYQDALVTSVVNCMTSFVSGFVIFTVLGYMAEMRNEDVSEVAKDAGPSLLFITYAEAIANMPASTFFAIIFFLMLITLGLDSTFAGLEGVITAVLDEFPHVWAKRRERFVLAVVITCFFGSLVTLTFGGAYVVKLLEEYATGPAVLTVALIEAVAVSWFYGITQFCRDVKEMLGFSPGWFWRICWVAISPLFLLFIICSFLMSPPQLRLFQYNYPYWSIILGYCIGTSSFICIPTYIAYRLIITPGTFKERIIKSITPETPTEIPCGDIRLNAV
Sodium channel protein type 5 subunit alpha, sequence (Q14524 whole entry): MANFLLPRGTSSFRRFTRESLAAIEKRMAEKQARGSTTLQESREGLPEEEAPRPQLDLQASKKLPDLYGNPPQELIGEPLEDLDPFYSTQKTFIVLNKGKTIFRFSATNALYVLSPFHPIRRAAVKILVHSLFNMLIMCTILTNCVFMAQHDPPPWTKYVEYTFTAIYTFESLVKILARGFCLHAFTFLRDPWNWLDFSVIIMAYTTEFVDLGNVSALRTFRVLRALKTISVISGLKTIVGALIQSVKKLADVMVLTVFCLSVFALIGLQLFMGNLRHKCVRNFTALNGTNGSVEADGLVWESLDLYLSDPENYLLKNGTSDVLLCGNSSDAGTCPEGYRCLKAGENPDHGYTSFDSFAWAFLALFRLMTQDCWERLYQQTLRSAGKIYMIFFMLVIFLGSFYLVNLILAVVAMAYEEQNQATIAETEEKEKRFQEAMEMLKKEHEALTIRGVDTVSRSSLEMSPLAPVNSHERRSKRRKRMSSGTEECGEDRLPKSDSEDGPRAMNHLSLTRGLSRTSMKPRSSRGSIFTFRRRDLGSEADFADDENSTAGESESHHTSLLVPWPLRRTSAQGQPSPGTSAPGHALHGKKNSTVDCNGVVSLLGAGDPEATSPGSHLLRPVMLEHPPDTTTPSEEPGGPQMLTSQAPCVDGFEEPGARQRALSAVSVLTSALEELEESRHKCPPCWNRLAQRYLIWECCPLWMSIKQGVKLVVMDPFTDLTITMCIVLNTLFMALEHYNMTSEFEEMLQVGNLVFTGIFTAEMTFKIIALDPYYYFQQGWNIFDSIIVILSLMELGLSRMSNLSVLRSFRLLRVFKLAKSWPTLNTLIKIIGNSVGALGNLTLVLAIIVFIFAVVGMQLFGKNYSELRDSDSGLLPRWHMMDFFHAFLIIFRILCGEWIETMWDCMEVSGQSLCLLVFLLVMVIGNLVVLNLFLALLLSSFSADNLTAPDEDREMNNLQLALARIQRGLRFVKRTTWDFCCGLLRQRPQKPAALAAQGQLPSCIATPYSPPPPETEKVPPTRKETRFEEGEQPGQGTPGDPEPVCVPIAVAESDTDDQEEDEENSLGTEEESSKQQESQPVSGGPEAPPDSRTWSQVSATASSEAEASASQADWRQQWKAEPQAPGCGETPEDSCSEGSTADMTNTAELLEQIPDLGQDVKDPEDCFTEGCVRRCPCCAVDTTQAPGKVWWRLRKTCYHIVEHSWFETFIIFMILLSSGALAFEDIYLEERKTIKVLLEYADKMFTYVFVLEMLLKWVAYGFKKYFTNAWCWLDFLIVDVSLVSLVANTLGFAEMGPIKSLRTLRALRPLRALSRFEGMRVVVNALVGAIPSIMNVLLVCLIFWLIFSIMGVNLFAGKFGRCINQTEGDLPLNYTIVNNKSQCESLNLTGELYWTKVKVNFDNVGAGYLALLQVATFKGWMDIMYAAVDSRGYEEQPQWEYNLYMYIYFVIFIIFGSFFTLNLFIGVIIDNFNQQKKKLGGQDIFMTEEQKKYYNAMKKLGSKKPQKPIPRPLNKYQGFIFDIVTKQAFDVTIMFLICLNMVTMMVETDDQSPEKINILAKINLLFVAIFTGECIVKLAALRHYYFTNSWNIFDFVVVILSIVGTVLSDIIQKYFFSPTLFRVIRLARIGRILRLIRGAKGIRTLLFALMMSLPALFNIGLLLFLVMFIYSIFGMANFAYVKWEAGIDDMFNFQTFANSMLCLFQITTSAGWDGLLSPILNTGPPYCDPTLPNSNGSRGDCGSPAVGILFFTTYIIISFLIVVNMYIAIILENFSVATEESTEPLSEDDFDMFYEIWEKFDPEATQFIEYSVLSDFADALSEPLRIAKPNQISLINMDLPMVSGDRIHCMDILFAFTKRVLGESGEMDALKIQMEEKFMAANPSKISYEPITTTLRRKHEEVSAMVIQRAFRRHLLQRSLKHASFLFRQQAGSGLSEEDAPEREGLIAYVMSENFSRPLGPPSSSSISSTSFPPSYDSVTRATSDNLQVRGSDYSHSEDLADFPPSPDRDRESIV
Sodium-dependent noradrenaline transporter, sequence (P23975 whole entry): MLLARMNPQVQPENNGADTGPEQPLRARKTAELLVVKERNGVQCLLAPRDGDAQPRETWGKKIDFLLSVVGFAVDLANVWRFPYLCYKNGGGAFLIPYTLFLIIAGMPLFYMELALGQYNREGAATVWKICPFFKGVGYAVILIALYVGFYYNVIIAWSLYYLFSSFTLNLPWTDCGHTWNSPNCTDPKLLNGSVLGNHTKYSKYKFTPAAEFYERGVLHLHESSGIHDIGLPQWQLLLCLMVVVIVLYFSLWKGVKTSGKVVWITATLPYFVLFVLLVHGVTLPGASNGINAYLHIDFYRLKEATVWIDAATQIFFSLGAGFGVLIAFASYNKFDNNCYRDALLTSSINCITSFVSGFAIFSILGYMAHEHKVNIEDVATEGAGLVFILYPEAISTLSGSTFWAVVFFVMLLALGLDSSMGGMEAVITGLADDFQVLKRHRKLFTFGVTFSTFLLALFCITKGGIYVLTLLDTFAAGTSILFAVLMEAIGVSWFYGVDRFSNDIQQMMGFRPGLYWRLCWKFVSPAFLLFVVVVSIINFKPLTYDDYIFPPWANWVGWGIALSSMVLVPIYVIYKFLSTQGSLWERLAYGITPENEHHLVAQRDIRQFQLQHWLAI

| IC50 [1] [µM] | Emax [2] [%] | EC50 [3] [nM] | IC50 [4] [µM] | EC50 [5] [nM] | IC50 [6] [µM] | AUC/dose (Canis familiaris [10]) [µM·h/mg/kg] | AUC/dose (Rhesus monkey [14]) [µM·h/mg/kg] | half-life [16] [min] | clearance [18] [mL/min/kg] | bioavailability [19] [%] | Vd [23] [L/kg] | clearance [24] [mL/min/kg] | Vd [25] [L/kg] | bioavailability [28] [%] | AUC/dose (Rattus norvegicus [33]) [µM·h/mg/kg] | SMILES | IC50 [7] [µM] | AC50 [8] [µM] | IC50 [9] [µM] | also measured |
| --- | --- | --- | --- | --- | --- | --- | --- | --- | --- | --- | --- | --- | --- | --- | --- | --- | --- | --- | --- | --- |
| > 20 | 109 | 254 | > 10 | 2.5 | > 20 | – | – | – | – | – | – | – | – | – | – | Cc1nnc(-c2cccc(CN3CCN(C(=O)c4ccc(C[C@@H]5CC[C@H]([C@H](O)c6ccccc6)N5)cc4)CC3)n2)o1 | > 30 | 68 | – | – |
| > 20 | 99 | 1390 | > 10 | 5.2 | > 20 | – | – | – | – | – | – | – | – | – | – | O=C(c1ccc(C[C@@H]2CC[C@H]([C@H](O)c3ccccc3)N2)cc1)N1CCN(Cc2nnn(CC3CC3)n2)CC1 | > 30 | 70 | 39.4 | – |
| > 20 | 87 to 88 | 339 | > 10 | – | > 20 | 1.3 | 0.34 | 156 | 18 | 71 | 11 | 71 | 19 | 16 | 0.35 | O=C(c1ccc(C[C@@H]2CC[C@H]([C@H](O)c3ccccc3)N2)cc1)N1CCN(Cc2ccccn2)CC1 | > 30 | 54 | – | half-life [11]: 720 min; fraction unbound [12]: 0.42; CL free (Rhesus monkey [13]): 43 mL/min/kg; fAUC/dose (Canis familiaris [15]): 0.62 µM·h/mg/kg; bioavailability [17]: 27%; CL free (Rattus norvegicus [20]): 148 mL/min/kg; clearance [21]: 7.9 mL/min/kg; half-life [22]: 348 min; fAUC/dose (Rhesus monkey [26]): 0.14 µM·h/mg/kg; Vd [27]: 6.4 L/kg; fraction unbound [29]: 0.48; fraction unbound [30]: 0.48; fAUC/dose (Rattus norvegicus [31]): 0.17 µM·h/mg/kg; CL free (Canis familiaris [32]): 17 mL/min/kg |
| > 20 | 113 | 65 | > 10 | 1.6 | > 20 | – | – | 324 | – | < 1 | – | 105 | 38 | – | 0.3 | O=C(c1ccc(C[C@@H]2CC[C@H]([C@H](O)c3ccccc3)N2)cc1)N1CCN(Cc2ncn(CC(F)(F)F)n2)CC1 | > 30 | – | > 60 | – |
| – | – | – | – | – | – | 0.46 | 0.06 | – | 30 | – | 5.2 | – | – | 5 | 0.21 | CCc1nnc([C@H]2[C@@H]3CN(C(=O)c4ccc(C[C@@H]5CC[C@H]([C@H](O)c6ccccc6)N5)cc4)C[C@@H]32)o1 | – | – | – | – |
